Assay [1] relates to NCI-H460 cells. As to the kind of experiment: Cytotoxicity assay to NCI-H460 human lung carcinoma cells. It counts as cell-based.
Assay [2] addresses human 20S proteasome ChT-L site (Homo sapiens, UniProt P20618+P28074). The assay can be described thus: Proteasome inhibition assay, chymotrypsin-like site, fluorogenic substrate. It counts as biochemical. In outline:
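Human recombinant 20S proteasome, 3 µg/mL in buffer (100 mM Tris pH 7.5, 0.5 mM EDTA, 0.03% SDS), preincubated 30 min at 37 °C with test compound or 25% DMSO vehicle. Reaction started with site-selective AMC substrate (Suc-LLVY-AMC for ChT-L) and run 30 min at 37 °C. Eleven-point 3-fold series, 1.0 µM–[…] final, in triplicate. Fluorescence read at ex 365/em 450 nm; data scaled to internal controls; IC50 from four-parameter logistic fit.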

Assay [3] relates to MDA-MB-468 cells (Her2-). As to the kind of experiment: Cell proliferation assay. It counts as cell-based. The note with it: Homo sapiens, MDA-MB-468, read-out: MDA-MB-468 IC50.
For assay [4], the target named is human 20S proteasome T-L site (Homo sapiens, UniProt P49720+Q99436). The assay can be described thus: Proteasome inhibition assay, trypsin-like site, fluorogenic substrate. It counts as biochemical.
Assay [5] has as its system HCT116 cells. As to the kind of experiment: Cytotoxicity to HCT116 colon adenocarcinoma cell line. It counts as cell-based.
Assay [6] addresses human 20S proteasome C-L site (Homo sapiens, UniProt P28072+Q99436). As to the kind of experiment: Proteasome inhibition assay, caspase-like site, fluorogenic substrate. It counts as biochemical.
In assay [7] the test system is SKBR3 cells (Her2+). The assay can be described thus: Cell proliferation assay. The note with it: Homo sapiens, SK-BR-3, read-out: SKBR3 IC50. It counts as cell-based.
Assay [8] has as its target ChT-L site of the proteasome. The assay can be described thus: Binding affinity to the ChT-L site of the proteasome. It counts as biochemical. The note with it: read-out: IC50, ChT-L site of the proteasome; proteasome source not stated.
The mark [9] stands for this setting: Homo sapiens, NCI-H460, read-out: NCI-H460 IC50.
[10] abbreviates: Homo sapiens, HCT-116, read-out: HCT116 IC50.
Where [11] appears, read: read-out: NCI-H460 IC50, Table 1, NCI-H460 cell line.

Where two headings read alike, the source gives them in different places.

As a reminder, the IC50 is the concentration that gives 50% inhibition.

In the case of `CCCCCC(=O)N[C@H](C(=O)N[C@@H](CCC(=O)N[C@@H](CC(C)C)C(=O)[C@@]1(C)CO1)C(=O)NC(CCS(=O)(=O)c1ccc(N)cc1)C(=O)OC)C(C)C` (stereo partly drawn) [Analogue 17, Methyl 4-((4-aminophenyl)sulfonyl)-2-((S)-2-((S)-2-hexanamido-3-methylbutanamido)-5(((S)-4-methyl-1-((R)-2-methyloxiran-2-yl)-1-oxopentan-2-yl)amino)-5oxopentanamido)butanoate], the IC50 was > 10000 nM in assay [1] (setting [9]); > 1000 nM in assay [2]; 1740 nM in assay [3]; > 1000 nM in assay [4]; 5540 nM in assay [5] (setting [10]); > 1000 nM in assay [6]. The IC50 in assay [7] amounted to 2430 nM.
For `CCCCCC(=O)N[C@H](C(=O)N[C@@H](CCS(=O)(=O)CCNC(=O)OC(C)(C)C)C(=O)N[C@@H](CC(C)C)C(=O)[C@@]1(C)CO1)C(C)C` [Analogue 7-Boc, tert-Butyl (2-(((S)-3-((S)-2-hexanamido-3-methylbutanamido)-4-(((S)-4-methyl-1-((R)-2methyloxiran-2-yl)-1-oxopentan-2-yl)amino)-4-oxobutyl)sulfonyl)ethyl)carbamate], the figures for the half-inhibitory concentration (IC50) in assay [1] (setting [9]), in assay [2] and in assay [5] (setting [10]) were 2.1 ± 0.16 nM, 14.2 ± 2.4 nM and 4.8 ± 0.27 nM, respectively.
With `CCCCCC(=O)N[C@H](C(=O)N[C@@H](CCC(=O)N[C@@H](CC(C)C)C(=O)[C@@]1(C)CO1)C(=O)N[C@@H](CC(C)C)C(=O)[C@@]1(C)CO1)C(C)C` [Analogue 14, (S)-2-((S)-2-Hexanamido-3-methylbutanamido)-N1,N5-bis((S)-4-methyl-1-((R)-2methyloxiran-2-yl)-1-oxopentan-2-yl)pentanediamide], the IC50 in assay [1] (setting [9]) was 5.4 ± 1 nM; in assay [2] it was 1.9 ± 0.1 nM; in assay [4], 98 nM; in assay [5] (setting [10]), 0.2 ± 0.1 nM; in assay [6], 150 nM.
With `CC(C)CC(NC(=O)C(CCS(C)(=O)=O)NC(=O)C(NC(=O)CCCCCN)C(C)C)C(=O)C1(C)CO1` (centres unmarked) [Analogue 6], the IC50 in assay [1] (setting [11]) came to 860 nM; in assay [8], 539 nM.
With `CC(C)C[C@H](NC(=O)[C@H](CCS(=O)(=O)CCNC(=O)OC(C)(C)C)NC(=O)[C@H](Cc1ccccc1)NC(=O)Cc1ccccc1)C(=O)[C@@]1(C)CO1` [Analogue 8-Boc, tert-Butyl (2-(((S)-4-(((S)-4-methyl-1-((R)-2-methyloxiran-2-yl)-1-oxopentan-2-yl)amino)-4oxo-3-((S)-3-phenyl-2-(2-phenylacetamido)propanamido)butyl)sulfonyl)ethyl)carbamate], the concentration for half-maximal inhibition (IC50) in assay [1] (setting [9]) amounted to 8.5 ± 1.2 nM; in assay [5] (setting [10]) it was 4.8 ± 0.35 nM.
`CCCCCC(=O)N[C@H](C(=O)N[C@@H](CCS(=O)(=O)CCN)C(=O)N[C@@H](CC(C)C)C(=O)[C@@]1(C)CO1)C(C)C` [Analogue 7, N-((S)-1-(((S)-4-((2-aminoethyl)sulfonyl)-1-(((S)-4-methyl-1-((R)-2-methyloxiran-2-yl)-1oxopentan-2-yl)amino)-1-oxobutan-2-yl)amino)-3-methyl-1-oxobutan-2-yl)hexanamide]: the figures for the IC50 in assay [1] (setting [9]), in assay [2] and in assay [5] (setting [10]) were 34 nM, 42.2 ± 5.4 nM and 624 nM, respectively.
Turning to `C[C@]1(C(=O)[C@H](Cc2ccccc2)NC(=O)[C@H](CCS(=O)(=O)CCN)NC(=O)[C@H](Cc2ccccc2)NC(=O)Cc2ccccc2)CO1` [Analogue 10, (S)-4-((2-Aminoethyl)sulfonyl)-N-((S)-1-((R)-2-methyloxiran-2-yl)-1-oxo-3-phenylpropan-2yl)-2-((S)-3-phenyl-2-(2-phenylacetamido)propanamido)butanamide], the results for the IC50 in assay [1] (setting [9]) and in assay [5] (setting [10]) were 304 nM and 698 nM, respectively.
The matching figures for `CCCCCC(=O)N[C@H](C(=O)N[C@@H](CCS(=O)(=O)CCN)C(=O)N[C@@H](Cc1ccccc1)C(=O)[C@@]1(C)CO1)C(C)C` [Analogue 9, N-((S)-1-(((S)-4-((2-Aminoethyl)sulfonyl)-1-(((S)-1-((R)-2-methyloxiran-2-yl)-1-oxo-3phenylpropan-2-yl)amino)-1-oxobutan-2-yl)amino)-3-methyl-1-oxobutan-2-yl)hexanamide]: 33.4 nM and 882 nM.
`CCCCCC(=O)N[C@@H](Cc1ccc(N)cc1)C(=O)N[C@@H](CCC(=O)N[C@@H](CC(C)C)C(=O)[C@@]1(C)CO1)C(=O)N[C@@H](CC(C)C)C(=O)[C@@]1(C)CO1` [Analogue 15, (S)-2-((S)-3-(4-Aminophenyl)-2-hexanamidopropanamido)-N1,N5-bis((S)-4-methyl-1-((R)2-methyloxiran-2-yl)-1-oxopentan-2-yl)pentanediamide]: the IC50 in assay [1] (setting [9]) is 29.8 nM; in assay [2], 5.6 nM; in assay [3] it was 30 nM; in assay [4] it was 315 nM; in assay [5] (setting [10]) it was 53 nM; in assay [6] it was > 1000 nM. Besides, the IC50 in assay [7] turned out to be 21 nM.
With `CCCCCC(=O)N[C@H](C(=O)N[C@@H](CCS(=O)(=O)c1ccc(N)cc1)C(=O)N[C@@H](CC(C)C)C(=O)[C@@]1(C)CO1)C(C)C` [Analogue 13, N-((S)-1-(((S)-4-((4-Aminophenyl)sulfonyl)-1-(((S)-4-methyl-1-((R)-2-methyloxiran-2-yl)-1oxopentan-2-yl)amino)-1-oxobutan-2-yl)amino)-3-methyl-1-oxobutan-2-yl)hexanamide], the IC50 in assay [1] (setting [9]) amounted to 1.8 ± 0.1 nM; in assay [2] it was 1.5 ± 0.2 nM; in assay [4], 14 nM; in assay [5] (setting [10]), 2.6 ± 0.2 nM; in assay [6], 540 nM; in assay [7] it was 0.43 nM.
In the case of `CCCCCC(=O)N[C@H](C(=O)N[C@@H](CCS(C)(=O)=O)C(=O)N[C@@H](CC(C)C)C(=O)[C@@]1(C)CO1)C(C)C` [carmaphycin B, reference compound], the IC50 in assay [1] (setting [11]) is 6 nM.
As for `CC(C)(C)OC(=O)NCCS(=O)(=O)CC[C@H](NC(=O)[C@H](Cc1ccccc1)NC(=O)Cc1ccccc1)C(=O)N[C@@H](Cc1ccccc1)C(=O)[C@@]1(C)CO1` [Analogue 10-Boc, tert-Butyl (2-(((S)-4-(((S)-1-((R)-2-methyloxiran-2-yl)-1-oxo-3-phenylpropan-2-yl)amino)-4oxo-3-((S)-3-phenyl-2-(2-phenylacetamido)propanamido)butyl)sulfonyl)ethyl)carbamate], the IC50 in assay [1] (setting [9]) was 21 ± 1.3 nM; in assay [5] (setting [10]), 10.9 ± 0.98 nM.
In the case of `CCCCCC(=O)NC(C(=O)NC(CCSC)C(=O)NC(CC(C)C)C(=O)C1(C)CO1)C(C)C` (centres unmarked) [Analogue 21], the IC50 was 27 ± 2.6 nM in assay [1] (read-out: NCI-H460 IC50, Table 2, NCI-H460 cell line) and 22 nM in assay [5] (read-out: HCT116 IC50, Table 2, HCT116 cell line).
Take `CC(C)C[C@H](NC(=O)[C@H](CCS(=O)(=O)CCN)NC(=O)[C@H](Cc1ccccc1)NC(=O)Cc1ccccc1)C(=O)[C@@]1(C)CO1` [Analogue 8, (S)-4-((2-Aminoethyl)sulfonyl)-N-((S)-4-methyl-1-((R)-2-methyloxiran-2-yl)-1-oxopentan-2yl)-2-((S)-3-phenyl-2-(2-phenylacetamido)propanamido)butanamide]: the IC50 is 34.2 nM in assay [1] (setting [9]) and 165 nM in assay [5] (setting [10]).
On to `CCCCCC(=O)N[C@H](C(=O)N[C@@H](CCS(=O)(=O)c1ccc(NC(=O)OC(C)(C)C)cc1)C(=O)N[C@@H](CC(C)C)C(=O)[C@@]1(C)CO1)C(C)C` [Analogue 13-Boc, tert-Butyl (4-(((S)-3-((S)-2-hexanamido-3-methylbutanamido)-4-(((S)-4-methyl-1-((R)-2methyloxiran-2-yl)-1-oxopentan-2-yl)amino)-4-oxobutyl)sulfonyl)phenyl)carbamate], for which, in assay [5] (setting [10]), the IC50 came to 4.9 ± 0.1 nM.
Consider `CC(C)C[C@H](NC(=O)CC[C@H](NC(=O)[C@@H](NC(=O)Cc1ccc(N)cc1)C(C)C)C(=O)N[C@@H](CC(C)C)C(=O)[C@@]1(C)CO1)C(=O)[C@@]1(C)CO1` [Analogue 16, (S)-2-((S)-2-(2-(4-Aminophenyl)acetamido)-3-methylbutanamido)-N1,N5-bis((S)-4-methyl1-((R)-2-methyloxiran-2-yl)-1-oxopentan-2-yl)pentanediamide], for which the 50% inhibitory concentration (IC50) in assay [1] (setting [9]) is 25.3 nM; in assay [2], 90 ± 13 nM; in assay [3], 33 nM; in assay [4] it was 71.5 nM; in assay [5] (setting [10]) it was 45 nM; in assay [6], > 1000 nM. For the same molecule, in assay [7], the IC50 was determined as 25 nM.
Regarding `CCCCCC(=O)N[C@H](C(=O)N[C@@H](CCS(=O)(=O)CCNC(=O)OC(C)(C)C)C(=O)N[C@@H](Cc1ccccc1)C(=O)[C@@]1(C)CO1)C(C)C` [Analogue 9-Boc, tert-Butyl (2-(((S)-3-((S)-2-hexanamido-3-methylbutanamido)-4-(((S)-1-((R)-2methyloxiran-2-yl)-1-oxo-3-phenylpropan-2-yl)amino)-4oxobutyl)sulfonyl)ethyl)carbamate], the values for the 50% inhibitory concentration (IC50) in assay [1] (setting [9]) and in assay [5] (setting [10]) were 2.6 ± 0.12 nM and 1.3 ± 0.2 nM, respectively.

The values above are taken from article PMC6248884 (European journal of medicinal chemistry, 2018).
